One data set relates to Enterococcus faecalis. The data set is described as follows: Antimicrobial activity against Enterococcus faecalis INCQS 00234 ATCC 29212 assessed as zone of inhibition at 5 mg/ml after 18 to 24 hrs by disc diffusion method. In kind it is functional. The settings on record: ATCC 29212 INCQS 00234, read-out: IZ. In general terms: Agar diffusion results depend on both activity and mobility in agar.

The test system of data set [1] is Staphylococcus aureus. Description: Antimicrobial activity against Staphylococcus aureus INCQS 00015 ATCC 25923 assessed as zone of inhibition at 5 mg/ml after 18 to 24 hrs by disc diffusion method. The format is functional. The settings on record: read-out: IZ.
Data set [2] relates to Staphylococcus epidermidis. Description: Antimicrobial activity against Staphylococcus epidermidis INCQS 00016 ATCC 12228 assessed as zone of inhibition at 5 mg/ml after 18 to 24 hrs by disc diffusion method. The format is functional. The following applies: ATCC 12228 INCQS 00016, read-out: IZ.
The test system of a further data set is Staphylococcus simulans. The data set is described as follows: Antimicrobial activity against Staphylococcus simulans INCQS 00254 ATCC 27851 assessed as zone of inhibition at 5 mg/ml after 18 to 24 hrs by disc diffusion method. In kind it is functional. The following applies: read-out: IZ.
For data set [3], the system named is Staphylococcus aureus. The data set is described as follows: Antimicrobial activity against methicillin-resistant Staphylococcus aureus BMB9393 assessed as zone of inhibition at 5 mg/ml after 18 to 24 hrs by disc diffusion method. In kind it is functional. The following applies: read-out: IZ.
Another data set deals with Escherichia coli. The data set is described as follows: Antimicrobial activity against Escherichia coli INCQS 00033 ATCC 25922 assessed as zone of inhibition at 5 mg/ml after 18 to 24 hrs by disc diffusion method. The format is functional. The following applies: ATCC 25922 INCQS 00033, read-out: IZ.
The next data set has as its system Proteus mirabilis. Description: Antimicrobial activity against Proteus mirabilis INCQS 00095 ATCC 15290 assessed as zone of inhibition at 5 mg/ml after 18 to 24 hrs by disc diffusion method. The following applies: read-out: IZ. In kind it is functional.
A further data set concerns Klebsiella pneumoniae. Description: Antimicrobial activity against Klebsiella pneumoniae INCQS 00083 ATCC 4352 assessed as zone of inhibition at 5 mg/ml after 18 to 24 hrs by disc diffusion method. In kind it is functional. The settings on record: read-out: IZ.
The subject of a further data set is Pseudomonas aeruginosa. The data set is described as follows: Antimicrobial activity against Pseudomonas aeruginosa INCQS 00099 ATCC 27853 assessed as zone of inhibition at 5 mg/ml after 18 to 24 hrs by disc diffusion method. The format is functional. The following applies: read-out: IZ.
Data set [4] can be described thus: Hemolytic activity against human erythrocytes assessed as hemolysis at 200 ug/ml after 3 hrs by spectrophotometric analysis relative to control. The format is ADME, cell-based, Erythrocyte. The following applies: read-out: Activity. The essentials: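 Erythrocytes collected in citrate tubes, washed three times with PBS pH 7.4 by centrifugation and resuspended in PBS. Incubated with compounds at 200 µg/mL for 3 h at 37°C. Released hemoglobin was read in the supernatant at 545 nm against 1% Triton X-100 (complete lysis) and 1% DMSO (negative control). Below 10% hemolysis was taken as hemocompatible. Three independent experiments.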

Where only a bound is given, the exact number is not on record here.

Consider `CO[C@@H]1O[C@H](CNC2=CC(=O)c3ccccc3C2=O)[C@H]2OC(C)(C)O[C@@H]12`, for which the zone of inhibition at 5000 µg/mL (in the data set on Enterococcus faecalis; in the data set with Staphylococcus aureus [1]; in data set [2]; in the data set on Staphylococcus simulans; with Staphylococcus aureus [3]; in the data set with Escherichia coli) was 0 mm in each case. Moreover, the zone of inhibition at 5000 µg/mL in the data set with Proteus mirabilis, in the data set on Klebsiella pneumoniae and in the data set on Pseudomonas aeruginosa was 0 mm in each case. Also, in [4], the hemolysis at 3 h, 200 ug/ml is less than 10%.

For the compound `CC1(C)O[C@H]2O[C@H](CNC3=CC(=O)c4ccccc4C3=O)[C@H](O)[C@H]2O1`, the zone of inhibition at 5000 µg/mL (in the data set on Enterococcus faecalis; with Staphylococcus aureus [1]; in data set [2]; with Staphylococcus simulans; with Staphylococcus aureus [3]; with Escherichia coli) was 0 mm throughout. Besides, the zone of inhibition at 5000 µg/mL with Proteus mirabilis, in the data set on Klebsiella pneumoniae and with Pseudomonas aeruginosa was 0 mm each time. The hemolysis at 3 h, 200 ug/ml in data set [4] was less than 10%.

Regarding `COC(=O)c1c(C)nc(C)c2c1C(=O)C=C(NC[C@H]1O[C@@H](OC)[C@@H]3OC(C)(C)O[C@@H]31)C2=O`, the zone of inhibition at 5000 µg/mL (in the data set on Enterococcus faecalis; in the data set on Staphylococcus aureus [1]; in [2]; with Staphylococcus simulans; with Staphylococcus aureus [3]; with Escherichia coli) was 0 mm throughout. The zone of inhibition at 5000 µg/mL in the data set with Proteus mirabilis, with Klebsiella pneumoniae and with Pseudomonas aeruginosa was 0 mm each time. Moreover, the hemolysis at 3 h, 200 ug/ml in data set [4] is less than 10%.

On to `COC(=O)c1c(C)nc(C)c2c1C(=O)C(Br)=C(NC[C@H]1O[C@@H]3OC(C)(C)O[C@@H]3[C@H]3OC(C)(C)O[C@H]31)C2=O`, for which the zone of inhibition at 5000 µg/mL (in the data set on Enterococcus faecalis; with Staphylococcus aureus [1]; in [2]; in the data set on Staphylococcus simulans; in the data set with Staphylococcus aureus [3]; in the data set on Escherichia coli) was 0 mm in each case. The zone of inhibition at 5000 µg/mL with Proteus mirabilis, in the data set on Klebsiella pneumoniae and with Pseudomonas aeruginosa was 0 mm in each case. The hemolysis at 3 h, 200 ug/ml in data set [4] was less than 10%.

`COC(=O)c1c(C)nc(C)c2c1C(=O)C(Cl)=C(NC[C@H]1O[C@@H]3OC(C)(C)O[C@@H]3[C@H]3OC(C)(C)O[C@H]31)C2=O`: the zone of inhibition at 5000 µg/mL (in the data set on Enterococcus faecalis; in the data set with Staphylococcus aureus [1]; in [2]; in the data set on Staphylococcus simulans; in the data set on Staphylococcus aureus [3]; in the data set on Escherichia coli) was 0 mm in each case. The zone of inhibition at 5000 µg/mL in the data set on Proteus mirabilis, in the data set on Klebsiella pneumoniae and in the data set with Pseudomonas aeruginosa was 0 mm in each case. The hemolysis at 3 h, 200 ug/ml in data set [4] was less than 10%.

On to `CC1(C)O[C@H]2[C@@H](O1)[C@@H](CNC1=C(Br)C(=O)c3ccccc3C1=O)O[C@@H]1OC(C)(C)O[C@@H]12`, for which the zone of inhibition at 5000 µg/mL (with Enterococcus faecalis; in the data set on Staphylococcus aureus [1]; in data set [2]; in the data set on Staphylococcus simulans; in the data set with Staphylococcus aureus [3]; in the data set on Escherichia coli) was 0 mm in each case. Besides, the zone of inhibition at 5000 µg/mL in the data set with Proteus mirabilis, with Klebsiella pneumoniae and in the data set on Pseudomonas aeruginosa was 0 mm each time. For the same compound, the hemolysis at 3 h, 200 ug/ml in data set [4] was 10.1 to 14.4%.

`CC1(C)O[C@H]2[C@@H](O1)[C@@H](CNC1=CC(=O)c3ccccc3C1=O)O[C@@H]1OC(C)(C)O[C@@H]12`: the zone of inhibition at 5000 µg/mL (in the data set with Enterococcus faecalis; with Staphylococcus aureus [1]; in data set [2]; in the data set on Staphylococcus simulans; in the data set with Staphylococcus aureus [3]; with Escherichia coli) was 0 mm throughout. Further, the zone of inhibition at 5000 µg/mL in the data set with Proteus mirabilis, in the data set with Klebsiella pneumoniae and in the data set with Pseudomonas aeruginosa was 0 mm in each case. In data set [4], the hemolysis at 3 h, 200 ug/ml was less than 10%.

In the case of `COC(=O)c1c(C)nc(C)c2c1C(=O)C(Cl)=C(NC[C@H]1O[C@@H](OC)[C@@H]3OC(C)(C)O[C@@H]31)C2=O`, the zone of inhibition at 5000 µg/mL (with Enterococcus faecalis; in the data set on Staphylococcus aureus [1]; in [2]; with Staphylococcus simulans; in the data set on Staphylococcus aureus [3]; in the data set on Escherichia coli) was 0 mm in each case. Also, the zone of inhibition at 5000 µg/mL in the data set with Proteus mirabilis, with Klebsiella pneumoniae and with Pseudomonas aeruginosa was 0 mm in each case. In addition, in data set [4], the hemolysis at 3 h, 200 ug/ml is less than 10%.

Turning to `COC(=O)c1c(C)nc(C)c2c1C(=O)C=C(N)C2=O`, the zone of inhibition at 5000 µg/mL (in the data set on Enterococcus faecalis; in the data set on Staphylococcus aureus [1]; in [2]; with Staphylococcus simulans; with Staphylococcus aureus [3]; in the data set on Escherichia coli) was 0 mm throughout. For the same compound, the zone of inhibition at 5000 µg/mL in the data set with Proteus mirabilis, in the data set with Klebsiella pneumoniae and with Pseudomonas aeruginosa was 0 mm each time. Moreover, in [4], the hemolysis at 3 h, 200 ug/ml was less than 10%.

Consider `O=C(O)c1cn(C2CC2)c2cc(N3CCNCC3)c(F)cc2c1=O` [CIPROFLOXACIN], for which the zone of inhibition at 5000 µg/mL in the data set with Escherichia coli is 35 mm; in the data set with Proteus mirabilis it was 28 mm; in the data set on Klebsiella pneumoniae, 27 mm; in the data set with Pseudomonas aeruginosa, 36 mm.

The values are drawn from ChEMBL document CHEMBL4270541, “Synthesis and antimicrobial evaluation of amino sugar-based naphthoquinones and isoquinoline-5,8-diones and their halogenated compounds” (Eur J Med Chem, 2018).
